SKKanGAS inh: S. pyogenes SKKanGAS growth inhibitors in kanamycin, primary screen, streptokinase expression inhibitor project, SKKanGAS strain, BacTiter-Glo luminescence; 6 h; inhibition, % at 7.5 µM; hit rate 1.3% among 300,000; AID 1662, 2009;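 active = mean replicate score, as percent of positive control median, at least 50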;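 also: strain carries kanamycin resistance gene driven by streptokinase promoter and grows in 40 µg/ml kanamycin; loss of luminescence reflects streptokinase promoter inhibition or plain growth inhibition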
CSC inhib: cancer stem cell viability inhibitors, primary screen, luminescence; cancer stem cell-like cells viability; inhibition, % at 7.5 µM; hit rate 1.1% among 300,000; AID 2717, 2010; in the data active = inhibition above about 75%; tested in HMLE shEcad cells
T cruzi inh: inhibitors of intracellular T. cruzi growth, primary screen, luminescence, NIH3T3 host cells | inhibition, % (test concentration not listed) | T. cruzi beta-gal in NIH3T3, 90 h | AID 1885, 2009 | hit rate 1.4% among 300,000;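 active = mean inhibition across valid replicates above about 55%, limit read from the data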;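 also: signal also drops with host cell toxicity which is not excluded here; higher percent means less beta-gal luminescence so fewer parasites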
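assay system = mouse NIH/3T3 fibroblasts infected with β-gal-expressing T. cruzi Tulahuen C4 | input = 5,000 NIH/3T3 host cells per well | buffer or medium = DMEM plus 2% FBS | timing = 3 h host attachment, then at least 90 h co-culture | measured by = GalScreen luminescence, 60 min | evaluation = luminescence reflecting intracellular parasite burden, expressed as percent inhibition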
Mdm2-MdmX inh: inhibitors of human Mdm2-MdmX association, primary screen, cell-based, luminescence, split luciferase, SaOS-2, uHTS. SaOS-2 split-luciferase Mdm2/MdmX complementation. AID 485346, 2010. Protein Mdm4 (Homo sapiens) + E3 ubiquitin-protein ligase Mdm2 (Homo sapiens), …. hit rate 3% among 330,000. inhibition, % at 8 µM;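 active = inhibition of at least 50% at 8 µM in the primary screen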
Target sequence (O15151 whole entry, looked up): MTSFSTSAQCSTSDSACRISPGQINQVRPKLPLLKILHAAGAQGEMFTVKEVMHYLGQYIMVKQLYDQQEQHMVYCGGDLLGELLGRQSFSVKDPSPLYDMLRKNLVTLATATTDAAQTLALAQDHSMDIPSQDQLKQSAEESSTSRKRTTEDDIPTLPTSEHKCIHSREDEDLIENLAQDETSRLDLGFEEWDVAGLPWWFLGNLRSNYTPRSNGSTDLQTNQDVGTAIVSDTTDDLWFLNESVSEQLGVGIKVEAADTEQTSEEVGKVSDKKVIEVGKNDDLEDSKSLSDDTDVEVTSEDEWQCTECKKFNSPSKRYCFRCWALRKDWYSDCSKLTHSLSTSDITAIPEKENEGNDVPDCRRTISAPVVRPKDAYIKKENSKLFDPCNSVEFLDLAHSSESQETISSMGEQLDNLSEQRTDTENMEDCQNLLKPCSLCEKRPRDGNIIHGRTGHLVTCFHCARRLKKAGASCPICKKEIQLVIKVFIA
Target sequence (Q00987 whole entry, looked up): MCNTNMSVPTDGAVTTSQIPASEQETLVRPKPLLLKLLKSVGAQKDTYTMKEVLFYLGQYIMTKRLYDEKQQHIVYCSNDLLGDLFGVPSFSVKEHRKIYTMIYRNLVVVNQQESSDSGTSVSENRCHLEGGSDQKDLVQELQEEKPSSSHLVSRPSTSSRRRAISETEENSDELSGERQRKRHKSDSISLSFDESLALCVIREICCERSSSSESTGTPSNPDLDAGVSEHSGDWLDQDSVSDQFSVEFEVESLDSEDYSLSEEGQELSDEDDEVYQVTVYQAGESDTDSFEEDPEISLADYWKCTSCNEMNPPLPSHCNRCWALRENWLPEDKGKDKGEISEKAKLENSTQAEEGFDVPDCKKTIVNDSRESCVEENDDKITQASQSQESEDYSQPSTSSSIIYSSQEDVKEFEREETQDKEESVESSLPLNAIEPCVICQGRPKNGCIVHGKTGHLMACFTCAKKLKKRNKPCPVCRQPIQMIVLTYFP
L major viab: Leishmania major promastigote growth inhibition, primary screen. Leishmania major promastigotes, resazurin fluorescence viability. inhibition, % at 10 µM. hit rate 9% among 200,000. AID 1063, 2008; in the data active = inhibition above about 50%;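 also: promastigotes grown with compound for 44 hours at 28 °C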
Beta apoptosis: inhibitors of cytokine-induced beta cell apoptosis, primary screen, luminescence; protection from apoptosis, % (concentration not given with the values); hit rate 0.8% among 300,000; AID 435005, 2010; INS-1E cytokine-induced death, ATP luminescence, 48 h; percent of positive-control rescue, neutral wells zero;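 active = Every replicate reaches about 75%, or at least half do and their mean reaches it too, limit read from the data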;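 also: higher means more ATP so stronger rescue from cytokine killing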
Mdm2 MdmX conf: Mdm2-MdmX complex disruptors, retested hits, confirmation, luminescence, single concentration; shares compounds with Mdm2-MdmX inh; Mdm2-MdmX binding, luminescent assay; inhibition, % at 8 µM; hit rate 55% among 10,000; in the data active = inhibition above about 40%
Full FLuc ctr: full-length luciferase signal inhibition, confirmation, counter-screen for Mdm2/MdmX interaction inhibitor project, cell-based, single concentration, SaOS-2; shares compounds with Mdm2-MdmX inh; SaOS-2 full-length luciferase counterscreen, luminescence; inhibition, % at 8 µM; hit rate 77% among 6,200; AID 504607, 2011;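 active = mean inhibition at 8 µM reaching about 37%, which flags the compound as non-specific, limit read from the data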;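 also: p53-null SaOS-2 cells with luciferase driven by a doxycycline-inducible promoter; compound on cells about two nights before reading with doxycycline added after day one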
Hits are given with their value. Most compounds without a hit are left out; they make up all but 9.4% or so of the library.

Results for CC1CN(c2nc(-c3ccc(Br)cc3)nnc2-c2ccccc2)CC(C)N1 (centres undefined) ?
SKKanGAS inh: inactive; CSC inhib: inactive; T cruzi inh: inactive; Mdm2-MdmX inh: 81; L major viab: 90; Beta apoptosis: inactive; Mdm2 MdmX conf: 54; Full FLuc ctr: 52

Results for Cc1cc(C)c2sc(N(CCCN(C)C)C(=O)CN3C(=O)c4ccccc4C3=O)nc2c1 ?
SKKanGAS inh: inactive; CSC inhib: inactive; T cruzi inh: inactive; Mdm2-MdmX inh: inactive; L major viab: inactive; Beta apoptosis: inactive

Results for Cc1ccc(C)c(Sc2ccc(NC(=O)CCl)cc2)c1 ?
SKKanGAS inh: inactive; CSC inhib: inactive; T cruzi inh: inactive; Mdm2-MdmX inh: 66.9; L major viab: 100.2; Beta apoptosis: inactive; Mdm2 MdmX conf: inactive

How did CCOc1cc(C(=O)NC2CCCCCCC2)cc(OCC)c1OCC do in these assays?
SKKanGAS inh: inactive; CSC inhib: inactive; T cruzi inh: inactive; Mdm2-MdmX inh: inactive; Beta apoptosis: inactive

What do the screens show for `COC(=O)c1cc2sccc2n1CC(=O)N1CCCc2ccccc21`?
SKKanGAS inh: inactive; CSC inhib: inactive; T cruzi inh: inactive; Mdm2-MdmX inh: 51.9; L major viab: inactive; Beta apoptosis: inactive; Mdm2 MdmX conf: 40.7; Full FLuc ctr: 51.5

How did CN1Cc2c(N3CCOCC3)nc3sc(C(=O)c4ccc(Br)cc4)c(N)c3c2CC1(C)C do in these assays?
SKKanGAS inh: inactive; CSC inhib: 101.7; T cruzi inh: inactive; Mdm2-MdmX inh: 90.6; Beta apoptosis: inactive; Mdm2 MdmX conf: 61.2; Full FLuc ctr: 84.4

What do the screens show for `Cc1ccc(S(=O)(=O)N2CCN(C(=O)c3cc(-c4cccs4)nn3-c3ccccc3)CC2)cc1`?
SKKanGAS inh: inactive; CSC inhib: inactive; T cruzi inh: inactive; Mdm2-MdmX inh: 67; Beta apoptosis: inactive; Mdm2 MdmX conf: 41; Full FLuc ctr: 88

Results for O=S(=O)(c1ccc(F)cc1)N1CCN(C(=S)NC2CC2)CC1 ?
CSC inhib: inactive; Beta apoptosis: inactive

What do the screens show for `Cc1cc(C(=O)N/N=C/c2cc(Br)ccc2OC(=O)c2ccccc2)n[nH]1`?
CSC inhib: inactive; Mdm2-MdmX inh: 51; L major viab: inactive; Beta apoptosis: 100; Mdm2 MdmX conf: inactive; Full FLuc ctr: inactive

Results for CCCCCn1c(=NC(=O)c2ccco2)c(C(=O)OCC)cc2c(=O)n3ccccc3nc21 ?
SKKanGAS inh: inactive; CSC inhib: inactive; T cruzi inh: inactive; Mdm2-MdmX inh: inactive; L major viab: inactive; Beta apoptosis: inactive

Results for O=C(C[C@@H]1C/C=C\C[C@H](Cc2ccc(F)cc2)C(=O)OC[C@H]2CCCN2C1=O)NCCO ?
Mdm2-MdmX inh: inactive

Results for CCN1CCN(c2ccc(S(=O)(=O)N3CCCCC3)cc2NC(=O)/C=C/c2ccc(OC)c(OC)c2)CC1 ?
SKKanGAS inh: inactive; CSC inhib: inactive; T cruzi inh: inactive; Mdm2-MdmX inh: inactive; Beta apoptosis: inactive

What do the screens show for `Clc1ccc(C(c2ccccc2)N2CCNCC2)cc1` (centres undefined)?
SKKanGAS inh: inactive; CSC inhib: inactive; T cruzi inh: inactive; Mdm2-MdmX inh: 61.8; L major viab: inactive; Beta apoptosis: inactive; Mdm2 MdmX conf: 47.5; Full FLuc ctr: 75.8

How did CCc1nc(Nc2ccccc2O)c2oc3ccccc3c2n1 do in these assays?
SKKanGAS inh: inactive; CSC inhib: inactive; T cruzi inh: inactive; Mdm2-MdmX inh: inactive; Beta apoptosis: inactive

How did CCOC(=O)C1=CN(Cc2cccc(F)c2)S(=O)(=O)NC1CCc1ccccc1 (centres undefined) do in these assays?
Mdm2-MdmX inh: 61; Mdm2 MdmX conf: inactive; Full FLuc ctr: 47

Results for Cc1cc(C)c(OCCCCCn2ccnc2)c(C)c1 ?
SKKanGAS inh: inactive; CSC inhib: inactive; T cruzi inh: inactive; Mdm2-MdmX inh: inactive; Beta apoptosis: inactive

What do the screens show for `O=C(c1c[nH]c2ccccc12)C(Cl)c1ccccc1` (centres undefined)?
SKKanGAS inh: inactive; CSC inhib: 83.5; T cruzi inh: inactive; Mdm2-MdmX inh: 78.7; Beta apoptosis: inactive; Mdm2 MdmX conf: 69.2; Full FLuc ctr: 52.3

What do the screens show for `Cc1cc(=O)[nH]c(N/N=C/c2ccccn2)n1`?
SKKanGAS inh: inactive; CSC inhib: 107; T cruzi inh: inactive; Mdm2-MdmX inh: 80; L major viab: 99; Beta apoptosis: 95; Mdm2 MdmX conf: 78; Full FLuc ctr: 59

Results for CSc1nc2ccc3nc(NC(=O)c4ccc(C)cc4)sc3c2s1 ?
SKKanGAS inh: inactive; CSC inhib: inactive; T cruzi inh: inactive; Mdm2-MdmX inh: 61.3; L major viab: inactive; Beta apoptosis: inactive; Mdm2 MdmX conf: inactive

How did COc1cccc(NC(=O)Nc2cc(C(=O)O)ccc2C)c1 do in these assays?
SKKanGAS inh: inactive; CSC inhib: inactive; T cruzi inh: inactive; Mdm2-MdmX inh: inactive; L major viab: inactive; Beta apoptosis: inactive

What do the screens show for `CN(C)C=Nc1ccc2nc3c(cc2c1)[nH]c1ccccc13`?
SKKanGAS inh: inactive; CSC inhib: inactive; T cruzi inh: inactive; Mdm2-MdmX inh: inactive; Beta apoptosis: inactive

What do the screens show for `CCCC(=O)NC(c1ccc(OC)c(OC)c1)c1cc(Cl)c2cccnc2c1O` (centres undefined)?
SKKanGAS inh: inactive; CSC inhib: inactive; T cruzi inh: 56; Mdm2-MdmX inh: 73; L major viab: 99; Beta apoptosis: 91; Mdm2 MdmX conf: 60; Full FLuc ctr: inactive

What do the screens show for `Cc1nccn1CC(O)COc1ccccc1` (centres undefined)?
SKKanGAS inh: inactive; CSC inhib: inactive; T cruzi inh: inactive; Mdm2-MdmX inh: inactive; L major viab: inactive; Beta apoptosis: inactive

Results for O=C(O)c1cccc(NC(=O)c2cn(-c3ccccc3)nc2-c2cccc(Br)c2)c1 ?
SKKanGAS inh: inactive; CSC inhib: inactive; T cruzi inh: inactive; Mdm2-MdmX inh: inactive; Beta apoptosis: inactive

How did COc1ccc(C(=O)N(C)C2CCN(C)CC2)cc1S(=O)(=O)Nc1cc(Cl)ccc1Cl do in these assays?
SKKanGAS inh: inactive; CSC inhib: inactive; T cruzi inh: inactive; Mdm2-MdmX inh: inactive; Beta apoptosis: inactive

Assay outcomes (PubChem BioAssay)
